# Compound activity from PubChem BioAssay.
# bCat KO growth = beta-catenin-lacking colon tumor cell growth suppression; HCT116 beta-catenin knockout viability, CellTiter-Glo, 60 h; active compounds read low; viability, % at 10 µM; 140,000 compounds, 1.5% hits;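 active means viability at or under a set limit, the compound median less 4 SD, cut at about 6% in these data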;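 further: 0% = Hyamine 1622 control at 20 µM and 100% = untreated cell control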
# PTEN del growth = suppresses growth of cells with PTEN deletion; HCT116 PTEN-null viability, CellTiter-Glo, 60 h; active compounds read low; 140,000 compounds, 1.2% hits; viability, % at 10 µM;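 active means viability at or below a set limit, 4 SD under the median of all tested compounds, cut at about 3.7% in these data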;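 further: PTEN knockout HCT116 line with beta catenin targeted HCT116 as companion control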
# HUVEC prolif 384 = inhibitors of human endothelial cell proliferation. AID 648. viability, % at 10 µM (by protocol). 86,000 compounds, 1.1% hits. HUVEC proliferation, CellTiter-Glo luminescence, 72 h; active compounds read low;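 active means viability at or below 30%; inactive means viability above 30%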;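 further: 100% = median luminescence of DMSO-only cell control wells on each plate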
# H69AR inhibit = blocks growth of human H69AR lung tumor cells. H69AR lung tumor viability, ATP luminescence, 72 h; active compounds read low. viability, % at 10 µM. 85,000 compounds, 6% hits. AID 598;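 active means viability at or below 40%; inactive means viability above 40%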;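 further: multidrug resistant small cell line overexpressing MRP-1 efflux transporter; 100% = mean luminescence of untreated control wells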
# Fibroblast inh = blocks proliferation of human lung fibroblasts. LL 47 human lung fibroblast viability, ATP luminescence; active compounds read low. viability, % at 10 µM. 85,000 compounds, 1.1% hits. AID 719;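 active means viability at or below 50% in the single dose screen; inactive means viability above 50%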;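 further: compound exposure lasted 72 h before the ATP readout; 100% = median luminescence of untreated cell-only wells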
#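 Benchmarks: Cell-only wells, no compound | Test system: LL 47 human lung fibroblasts, passage 12 or lower | Input: 1,150 cells/well | Measured by: CellTiter-Glo luminescence measuring cellular ATP | Medium: IMEM, 15% FBS supplement | Schedule: Overnight attachment after seeding, then 72 h compound exposure at 37 °C | Doses: Compound addition at 0.1% DMSO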
# The depositor's hits bear a star; . = not tested or not shown. The sample as a whole holds a higher share of hits than the screen did.
SMILES,bCat KO growth,PTEN del growth,HUVEC prolif 384,H69AR inhibit,Fibroblast inh
Cc1ccc(N=c2ssnc2Cl)cc1,97,88,101,2.4*,97
FC(F)(F)c1cc(-c2ccco2)nc(NCc2cccnc2)n1,47,52,55,29*,96
CCOc1ccc(CNC(=O)c2ccc(Sc3ccc(C)cc3)c(NC(C)=O)c2)cc1,76,89,.,.,.
CC(=O)Oc1cc2c(C(=O)NCCCN3CCOCC3)c(C)oc2c2ccccc12,0.9*,1.4*,4.5*,45,4.3*
Cc1cc2cc(C=C(C#N)C#N)c(Cl)nc2cc1C,19,14,.,.,.
Cc1cccn2c(=O)c3cc(C(=O)N4c5ccccc5CC4C)n(C)c3nc12 (stereo not drawn),63,45,77,42,83
Cc1ccc(C(=O)NCc2ccco2)cc1Br,103,105,103,95,101
COCCCNCCCOc1ccc(Cl)cc1C(C)(C)C,4.0*,3.1*,.,.,.
COc1ccccc1-c1c(C)nn2c(N3CCN(Cc4ccccc4)CC3)cc(C)nc12,33,52,90,55,87
COc1ccc(S(=O)(=O)n2nc(OC(=O)c3c(-c4ccccc4Cl)noc3C)cc2N)cc1,97,94,83,28*,110
Cc1ccc(S(=O)(=O)Nc2cccc3cccnc23)cc1,1.6*,1.6*,46,1.9*,5.8*
Cc1oc(-c2ccc(Cl)cc2)nc1CN1CCC(C(=O)NCc2cccs2)CC1,68,66,56,94,105
N#Cc1ccccc1OCC(=O)Nc1c(C(=O)C2CC2)oc2ccccc12,68,77,59,7.6*,84
O=C(N/N=C/c1ccc[nH]1)c1ccc(Cl)cc1,90,98,.,.,.
Cc1ccc2c(c1)[nH]c1c(N3CCN(Cc4ccc5c(c4)OCO5)CC3)ncnc12,.,.,69,65,107
COc1ccc(/C=C/C(=O)CC(O)(c2ccccc2)C(F)(F)F)cc1 (stereo not drawn),45,45,62,38*,88
CCOC(=O)c1c(C)[nH]c(C(=O)OCC(=O)Nc2ccc(OC)c(Cl)c2)c1C,90,95,.,.,.
O=C(Nc1ccc(Br)cn1)C1CCCN1S(=O)(=O)c1ccccc1 (stereo not drawn),85,81,102,89,91
CCC(=O)Nc1c(C#N)c2nc3ccccc3nc2n1C1CCCCC1,60,65,98,85,94
Cc1cc(/C=N/NC(=O)C(=O)NCc2ccccn2)c(C)n1-c1ccccc1,94,89,.,.,.
COc1cccc(/C=N/n2cnc3ccccc32)c1OC,84,96,95,30*,121
O=C(/C=C/c1ccccc1)NNC(=O)c1cccnc1,92,89,.,.,.
CC1CCCN(S(=O)(=O)c2ccc(C(=O)Nc3nnc(-c4ccccc4Cl)o3)cc2)C1 (stereo not drawn),13,8,3.9*,31*,47*
Cc1ccc(N(CC(O)Cn2c3ccccc3c3ccccc32)S(C)(=O)=O)cc1 (stereo not drawn),65,81,54,32*,92
CCN(CC)c1ccc(/C=N/NC(=O)c2cccc(S(=O)(=O)Nc3ccccc3OC)c2)c(O)c1,5.3*,10,.,.,.
SMILES,bCat KO growth,PTEN del growth,HUVEC prolif 384,H69AR inhibit,Fibroblast inh
COC(=O)CSC1=C(C#N)C(c2ccccc2)CC(=O)N1 (stereo not drawn),69,63,83,41,93
COCCn1nnnc1C(C(C)C)N(Cc1cccnc1)Cc1cc2cc(OC)ccc2[nH]c1=O (stereo not drawn),89,93,83,91,104
C=C1C(O)C[C@H]2C(=C)CCC3[C@H](OC(=O)[C@]3(O)CO)[C@@H]12 (stereo partly drawn),0.7*,0.5*,.,.,.
CCn1c(/C=C/Nc2ccccc2)[n+](CC)c2ccc(Cl)cc21,47,47,.,.,.
N#Cc1c(N)nc(SCC(=O)C23CC4CC(CC(C4)C2)C3)c(C#N)c1-c1ccc(Cl)cc1,65,79,53,16*,77
CN(C)c1ccc(N/C=C/C(=O)c2ccc(F)cc2)cc1,39,44,48,35*,99
COC(=O)c1c(NC(=O)c2ccccc2)sc2c1CC(C)(C)OC2,88,90,97,36*,99
C=CCSc1cc(C)nc2c(-c3ccc(Cl)cc3)c(C)nn12,89,88,90,36*,97
O=C1c2ccccc2C(=O)C1c1nccc2ccccc12,5.0*,8,.,.,.
Cc1cc(NC(=O)CC2CCCC2)n(-c2nc3ccccc3[nH]2)n1,14,15,59,29*,.
Cc1ccccc1-c1cc2c(nn1)-c1ccccc1C2=O,3.4*,4,3.2*,17*,14*
CCCCCc1c(C)nc(Nc2nc(C)c3cc(OC)ccc3n2)[nH]c1=O,57,64,78,70,96
COC(=O)c1ccc(COc2ccccc2/C=C(\C#N)C(=O)Nc2ccc(C)cc2C)cc1,79,74,.,.,.
COc1cccc(-c2nnc3sc(-c4ccc(C)cc4)nn23)c1,50,48,.,.,.
CC(C)c1ccc(/C=C(\c2nc3ccccc3[nH]2)S(=O)(=O)c2ccccc2)cc1,1.8*,1.9*,.,.,.
O=C(CCc1ccccc1)Nc1nnc(-c2cccs2)o1,95,105,87,102,98
NC(N)=N/N=C/c1ccccc1,91,81,99,99,96
Cc1ccc2c(c1)c1c(n2CC(O)Cn2c(C)nc3ccccc32)C(=O)CCC1 (stereo not drawn),36,42,74,81,92
Clc1ccccc1CN(Cc1ccccc1)c1ncnc2nc[nH]c12,95,101,87,36*,91
COc1ccc(-c2c(C)nn3c(N4CCN(Cc5ccccc5)CC4)cc(C)nc23)cc1OC,11,7,66,17*,82
Cc1cc(S(=O)(=O)Nc2cccnc2)c(C)s1,92,94,90,106,103
CCc1cccc(Nc2cc(C)nc3ncnn23)c1,91,93,94,89,92
CCOC(=O)N1CCN(C(=O)N2CCOCC2)CC1,93,93,96,84,100
CCOc1ccc(S(=O)(=O)Nc2cc(OC)c(OC)cc2C(=O)O)cc1,98,101,.,.,.
COc1cc(-c2nc(-c3ccc(NC(=O)c4ccc(Br)o4)cc3)no2)cc(OC)c1OC,24,19,32,4.5*,92
SMILES,bCat KO growth,PTEN del growth,HUVEC prolif 384,H69AR inhibit,Fibroblast inh
Cc1cc(NCCCN2CCOCC2)n2nc(C)c(-c3ccccc3)c2n1,67,80,94,22*,100
COc1ccc2cc(C(c3nnnn3C3CCCC3)N3CCCCCC3)c3nnnn3c2c1 (stereo not drawn),9,2.3*,43,40,95
CN(CCO)c1nc(N)c2c(N)nc3c(c2c1C#N)CC(=O)N3C1CCCC1,33,43,71,31*,94
O=C(CC(SCCO)c1ccc(F)cc1)c1ccco1 (stereo not drawn),4.0*,2.5*,.,.,.
CC(C)(O)C#Cc1ccc(C(=O)NCc2ccccc2)s1,.,.,103,89,97
Cc1noc(C)c1CSCC(=O)N1CCN(c2ccc([N+](=O)[O-])cc2)CC1,32,37,71,97,101
CCc1cc2c(=O)n(Cc3ccco3)c(SCC(=O)N3CCCc4ccccc43)nc2s1,61,60,90,102,89
